The nature of series [1]: Cytotoxicity against human MT4 cells after 96 hrs by MTT assay. Format: cell-based. The conditions noted are these: MT4 cells. The procedure, abridged: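 Exponentially growing MT-4 cells at 1 × 10^5 cells/mL in RPMI-1640 with 10% FCS, exposed to serial compound dilutions at 37 °C, 5% CO2. Viability by MTT after 96 h; CC50 is the concentration reducing viability of mock-infected cells by 50%.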
On the technique in general: Tetrazolium assays rely on reduction of a dye to a coloured formazan, in cell work by metabolically active cells.

Series [2] is described as follows: Cytotoxicity against MDBK cells after 48 to 96 hrs by MTT assay. Format: cell-based, Bos taurus. As to conditions: cattle, MDBK cells. The procedure, abridged:
(§1)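 Cell seeding: MDBK at 6 × 10^5 cells/mL in MEM-E with 10% horse serum and 1 mM Na pyruvate; BHK at 1 × 10^6 cells/mL in MEM-E with 10% FBS. Serial compound dilutions, 37 °C, 5% CO2. Viability of mock-infected cells by MTT after 48–96 h; CC50 is the concentration reducing viability by 50%.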

Series [3] is described as follows: Cytotoxicity against BHK cells after 48 to 96 hrs by MTT assay. Format: cell-based, Mesocricetus auratus. The conditions noted are these: hamster. The procedure, abridged:
as §1

Series [4] is described as follows: Cytotoxicity against african green monkey Vero cells. Format: cell-based. The conditions noted are these: chlorocebus sabaeus. An outline of the steps: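 Vero 76 monolayers exposed to serial compound dilutions, run in parallel on the same 24-well plates as the plaque-reduction assays. CC50 is the concentration reducing viability of mock-infected cells by 50%.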

Series [5] concerns Human immunodeficiency virus 1. The series can be described thus: Antiviral activity against HIV1 3B infected in human MT4 cells assessed as protection from virus-induced cytopathogenicity after 4 days by MTT method. Format: functional, organism-based. The procedure, abridged:
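MT-4 cells, 1 × 10^4/well in RPMI with or without serial compound dilutions, infected with HIV-1 IIIB, 100 CCID50 (m.o.i. 0.01). Protection from virus-induced cytopathogenicity read by MTT.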
A general note: Cytopathic effects are the visible damage that an infection or toxin causes in cultured cells.

The subject of series [6] is Vesicular stomatitis virus. Description: Antiviral activity against VSV Indiana lab infected in african green monkey Vero cells after 2 days by plaque reduction assay. Format: functional, organism-based.
Series [7] has as its system Bovine viral diarrhea virus 1. The series can be described thus: Antiviral activity against Bovine viral diarrhea virus NADL infected in MDBK cells assessed as protection from virus-induced cytopathogenicity after 3 to 4 days by MTT method. Format: functional, organism-based, Bovine viral diarrhea virus 1-NADL. As to conditions: Bovine viral diarrhea virus isolates and strains, MDBK. An outline of the steps:
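Cytopathogenicity protection assay. MDBK cells at 3 × 10^4/well, grown overnight to confluence. Infected with BVDV NADL at m.o.i. 0.01 in MEM-E with 0.5% inactivated FBS, 1 mM Na pyruvate and 1% kanamycin. Serial compound dilutions added after 1 h. After 3–4 days at 37 °C, viability read by MTT; EC50 is the concentration giving 50% protection.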

The test system of series [8] is Yellow fever virus. The series can be described thus: Antiviral activity against Yellow fever virus 17D infected in BHK cells assessed as protection from virus-induced cytopathogenicity after 3 to 4 days by MTT method. Format: functional, organism-based.
Series [9] relates to Coxsackievirus B2. Description: Antiviral activity against Human coxsackievirus B2 Ohio-1 infected in african green monkey Vero cells after 3 days by plaque reduction assay. Format: functional, organism-based, Coxsackievirus B2 (strain Ohio-1). As to conditions: Enterovirus B, Vero, 72 h. An outline of the steps:
(§2)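 Plaque reduction assay. Vero 76 cells at 2 × 10^5/well, grown overnight to confluence in D-MEM with 10% FBS. Infected 2 h with 50–100 PFU/well, unadsorbed virus removed. Overlay of D-MEM with 1% inactivated FBS and 0.75% methylcellulose, with or without serial compound dilutions. Incubated at 37 °C for 3 days (HSV-1 KOS, CVB-2 Ohio-1) or 5 days (RSV A2). Fixed and stained with crystal violet in 50% ethanol; plaques counted; EC50 by linear regression.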

The test system of series [10] is Poliovirus 1. Description: Antiviral activity against Polio virus type1 Sabin strain Chat infected in african green monkey Vero cells after 2 days by plaque reduction assay. The conditions noted are these: Enterovirus C, 48 h. Format: functional, organism-based, Human poliovirus 1 strain Sabin. (In a plaque reduction assay, fewer plaques than in the control indicate reduced infectivity or spread.)

Series [11] has as its system Human alphaherpesvirus 1. Description: Antiviral activity against HSV1 KOS infected in african green monkey Vero cells after 3 days by plaque reduction assay. Format: functional, organism-based. As to conditions: Human alphaherpesvirus 1, KOS, 72 h. An outline of the steps: as §2
For series [12], the system named is Respiratory syncytial virus. Description: Antiviral activity against RSV A2 infected in african green monkey Vero cells after 5 days by plaque reduction assay. Format: functional, organism-based. As to conditions: for EC50: human respiratory syncytial virus, A2, Vero, 120 h. The procedure, abridged: as §2
Series [13] concerns Vaccinia virus. Description: Antiviral activity against Vaccinia virus Elstree-Lister infected in african green monkey Vero cells after 3 days by plaque reduction assay. Format: functional, organism-based. The conditions noted are these: Orthopoxvirus vaccinia; for EC50: 72 h.
Series [14] deals with Mammalian orthoreovirus 1. The series can be described thus: Antiviral activity against Reovirus 1 3651 infected in BHK21 cells assessed as protection from virus-induced cytopathogenicity after 3 to 4 days by MTT method. Format: functional, organism-based. The conditions noted are these: for Activity: BHK-21.

Twelve compounds from ChEMBL document CHEMBL1156237, “Antiviral activity of benzimidazole derivatives. II. Antiviral activity of 2-phenylbenzimidazole derivatives” (Bioorg Med Chem, 2010) can be followed below.

The source made the active and inactive calls. Where only a bound is given, the exact number is not on record here.

As to `CCN(CC)CC(=O)Nc1ccc(-c2nc3cc(C(F)(F)F)ccc3n2C)cc1`, half-maximal cytotoxicity in series [1] (CC50 at 96 h) was put at 9 µM. In addition, the CC50 in [2] was 57 µM; in series [3], 16 µM; in series [4], 90 µM. Further, the result in series [5], in series [6], in [12], in series [13] and in series [14] was inactive. Also, the EC50 in series [7] was 10 µM; in series [8], 7 µM; in series [9] it was 21 µM; in series [10], 35 µM; in series [11], over 90 µM.

Turning to `Cn1c(-c2ccc(N)cc2)nc2cc(C(F)(F)F)ccc21`, the CC50 at 96 h in [1] came out at 20 µM. The half-maximal cytotoxic concentration (CC50) in series [2] was 74 µM; in series [3] it was 85 µM; in [4], over 100 µM. Also, the outcome in series [5], in series [6], in [12], in [13] and in [14] was inactive. Besides, the concentration for a half-maximal effect (EC50) in series [7] was 69 µM; in series [8] it was over 85 µM; in [9], 14 µM; in series [10], 20 µM; in series [11], over 100 µM.

In the case of `Nc1ccc(-c2nc3cc(C(F)(F)F)ccc3n2C23CC4CC(CC(C4)C2)C3)cc1`, the CC50 at 96 h in [1] was 19 µM. Besides, the CC50 in series [2] was found to be 19 µM; in series [3] it was 16 µM; in series [4], 60 µM. In addition, the outcome in [5], in series [6], in [12], in [13] and in [14] was inactive. Also, the EC50 in [7] was 7 µM; in [8], over 16 µM; in [9], 11 µM; in [10], over 60 µM; in [11], over 60 µM.

In series [1], `Cn1c(-c2ccc(NC(=O)CN3CCN(c4ccccc4)CC3)cc2)nc2cc(C(F)(F)F)ccc21` displayed a CC50 at 96 h of 1.5 µM. Besides, the CC50 in series [2] was 1.4 µM; in [3], 100 µM; in series [4], 30 µM. In addition, the outcome in series [5], in series [6], in series [12], in [13] and in series [14] was inactive. In addition, the EC50 is over 1.4 µM in series [7]; over 100 µM in series [8]; 3 µM in [9]; 2 µM in [10]; over 30 µM in series [11].

Turning to `CN1CCN(CC(=O)Nc2ccc(-c3nc4cc(C(F)(F)F)ccc4n3C)cc2)CC1`, it took 22 µM to reach half-maximal cytotoxicity in series [1] (CC50 at 96 h). Further, the half-maximal cytotoxic concentration (CC50) is 44 µM in series [2], 16 µM in [3] and over 100 µM in series [4]. In addition, the outcome in [5], in series [6], in series [12], in series [13] and in series [14] was inactive. The 50% effective concentration (EC50) is 15 µM in series [7]; 7 µM in series [8]; 19 µM in series [9]; 41 µM in [10]; over 100 µM in [11].

`Cn1c(-c2ccc(NC(=O)CN3CCCCC3)cc2)nc2cc(C(F)(F)F)ccc21` gave a CC50 at 96 h in series [1] of 9 µM. The values for the CC50 in series [2], in [3] and in [4] were 100 µM, over 100 µM and over 100 µM, respectively. Also, the outcome in [5], in series [6], in [12], in [13] and in series [14] was inactive. Besides, the EC50 in [7] is 6 µM; in series [8], over 100 µM; in [9], 32 µM; in series [10] it was over 100 µM; in series [11] it was over 100 µM.

As to `O=C(CN1CCN(c2ccccc2)CC1)Nc1ccc(-c2nc3cc(C(F)(F)F)ccc3n2C23CC4CC(CC(C4)C2)C3)cc1`, the CC50 at 96 h in series [1] is over 100 µM. For the same compound, the CC50 in [2], in series [3] and in series [4] was over 100 µM throughout. The result in [5], in [6], in series [12], in series [13] and in series [14] was inactive. Moreover, the 50% effective concentration (EC50) in series [7] was over 100 µM; in [8], over 100 µM; in series [9], 27 µM; in series [10], over 100 µM; in series [11], over 100 µM.

In series [1], `Nc1ccc(-c2nc3ccccc3[nH]2)cc1` had a CC50 at 96 h of 81 µM. The cytotoxic concentration (CC50) in series [2], in series [3] and in series [4] was over 100 µM in each case. In addition, the result in series [5] and in [6] was inactive. Also, the EC50 in series [7] is 16 µM; in series [8] it was over 100 µM; in series [9], 19 µM; in series [10], over 100 µM; in series [11], over 100 µM; in [14] (Mammalian orthoreovirus 1, 3651, BHK-21), 85 µM.

Regarding `Oc1ccc(-c2nc3cc(Cl)c(Cl)cc3[nH]2)cc1`, the half-maximal cytotoxic concentration (CC50) at 96 h in [1] was found to be 12 µM. Further, the figures for the cytotoxic concentration (CC50) in series [2], in series [3] and in series [4] were 11 µM, 29 µM and 18 µM, respectively. The result in series [5] and in [6] was inactive. In addition, the concentration for a half-maximal effect (EC50) was over 11 µM in series [7]; over 29 µM in [8]; over 18 µM in [9]; over 18 µM in series [10]; over 18 µM in series [11]; 7 µM in series [12]. In [13], this compound yielded a concentration giving a half-maximal response (EC50) of over 18 µM.

As to `COc1ccc(-c2nc3cc(C(C)=O)ccc3[nH]2)c(OC)c1`, the half-maximal cytotoxic concentration (CC50) at 96 h in series [1] was over 100 µM. The 50% cytotoxic concentration (CC50) in series [2], in series [3] and in [4] was over 100 µM throughout. For the same compound, the outcome in [5] and in [6] was inactive. For the same compound, the EC50 in series [7] is 42 µM; in series [8], over 100 µM; in series [9] it was over 100 µM; in series [10], over 100 µM; in [11], over 100 µM; in [12] it was over 100 µM. This compound showed an EC50 in series [13] of over 100 µM.

Turning to `COc1cc(-c2nc3cc(C(F)(F)F)ccc3[nH]2)cc(OC)c1OC`, it took 4 µM to reach half-maximal cytotoxicity in series [1] (CC50 at 96 h). Further, the results for the CC50 in series [2], in series [3] and in series [4] were 18 µM, 31 µM and 29 µM, respectively. Moreover, the result in [5] and in series [6] was inactive. The EC50 is over 18 µM in series [7]; over 31 µM in series [8]; 11 µM in series [9]; over 29 µM in series [10]; over 29 µM in [11]; over 29 µM in series [12]. In addition, the concentration for a half-maximal effect (EC50) in series [13] is over 29 µM.

In turn, `COc1ccc(-c2nc3cc(C(F)(F)F)ccc3[nH]2)c(OC)c1` registered a CC50 at 96 h in series [1] of over 100 µM. Also, the CC50 in series [2], in series [3] and in [4] was over 100 µM in each case. In addition, the outcome in series [5] and in [6] was inactive. Further, the EC50 in [7] was over 100 µM; in [8] it was over 100 µM; in [9] it was 32 µM; in series [10], over 100 µM; in [11], over 100 µM; in [12], over 100 µM. Further, the concentration giving a half-maximal response (EC50) in series [13] is over 100 µM.

Broadly, the CC50 is the concentration giving 50% cytotoxicity. Usually EC50 stands for the concentration giving half of the maximal effect.
